{"data": "Measurements from different studies", "cell line": "Jurkat", "effect on": "cell growth or viability", "note": "Protocols differ between the studies behind these lines."}
{"Compound": "CCCON(Cc1ccc(C(=O)NO)cc1)C(=O)Nc1ccc(N(C)C)cc1", "test": "ATP luminescence", "setting": "72 h", "endpoint": "IC50", "result": "5.22 µM"}
{"Compound": "CCOC(=O)CCC1=CC2C=CC=CC1C2C1CCCCC1=O (centres unmarked)", "test": "flow cytometry", "endpoint": "IC50", "result": "0.048 µM"}
{"Compound": "Cc1cc2c(cc1N1C(=O)c3cccc4c(CCCO)ccc(c34)C1=O)n(C)c(=O)n2C (racemic)", "test": "resazurin", "endpoint": "GI50", "result": "3.9 µM"}
{"Compound": "O=C1CCCCC1C1C2C=CC=CC1C(CCN1C(=O)c3ccccc3C1=O)=C2 (centres unmarked)", "test": "flow cytometry", "endpoint": "IC50", "result": "0.026 µM"}
{"Compound": "CCCCCCCCCCCCNC(=O)NCCCC[C@H](NS(C)(=O)=O)C(=O)N[C@H](C)C(=O)N[C@@H](CCCNC(=N)N)C(N)=O", "test": "MTT", "setting": "72 h", "endpoint": "EC50", "result": "25.4 to 40.8 µM"}
{"Compound": "Cc1cc(=O)n(C)c2cc(N3C(=O)CC[C@H](NS(=O)(=O)CC(C)C)[C@H]3c3ccc(Cl)cc3)ccc12", "setting": "7 days", "endpoint": "EC50", "result": "10.5 µM"}
{"Compound": "C[C@H](O)C(=O)CCCCCCC(=O)Nc1cccc(-c2cn(-c3ccccc3)nn2)c1", "test": "thymidine uptake", "endpoint": "IC50", "result": "2.84 µM"}
{"Compound": "CCn1cc(-c2cccc(C(F)(F)F)c2)c2sc(C(=N)NC3CCS(=O)(=O)CC3)cc2c1=O", "setting": "7 days", "endpoint": "EC50", "result": "3.64 µM"}
{"Compound": "N#CCCC1=CC2C=CC=CC1C2C1CCCCC1=O (centres unmarked)", "test": "flow cytometry", "endpoint": "IC50", "result": "0.075 µM"}
{"Compound": "CCCCCCCCCCCCNC(=S)NCCCC[C@H](NS(C)(=O)=O)C(=O)N[C@H](C)C(=O)N[C@@H](CCCNC(=N)N)C(=O)N1CCOCC1", "test": "MTT", "setting": "72 h", "endpoint": "EC50", "result": "35.5 to 64.4 µM"}
{"Compound": "O=C(/C=C/C=C/c1ccc2c(c1)OCO2)N1CCCCC1", "test": "MTT", "setting": "48 h", "endpoint": "IC50", "result": "> 50 µg/mL"}
